Assay outcomes (PubChem)
PAFAH2 FP inh: PAFAH2 (human) inhibition; AID 492956; inhibition, % at 3.39 µM; recombinant PAFAH2, FP-rhodamine activity probe, fluorescence polarization; Q99487; 340,000 compounds, 0.99% hits;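 active = inhibition above the mean over all tested compounds plus 3 SD, cut at about 30% in these data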;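 also: inhibitors block probe labeling of enzyme so polarization drops; 0% = enzyme with DMSO and 100% = wells lacking PAFAH2 protein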
PAFAH1B3 inh: PAFAH1B3 (human) inhibition. recombinant PAFAH1B3, FP-rhodamine probe, fluorescence polarization. 340,000 compounds, 0.28% hits. Q15102. AID 492972. inhibition, % at 3.39 µM;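 active = inhibition above the screen-wide average of all tested compounds plus 3 SD, cut at about 25% in these data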;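 also: 0% = enzyme with DMSO only and 100% = wells lacking PAFAH1B3 protein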
Target sequence (Q15102 whole entry, looked up): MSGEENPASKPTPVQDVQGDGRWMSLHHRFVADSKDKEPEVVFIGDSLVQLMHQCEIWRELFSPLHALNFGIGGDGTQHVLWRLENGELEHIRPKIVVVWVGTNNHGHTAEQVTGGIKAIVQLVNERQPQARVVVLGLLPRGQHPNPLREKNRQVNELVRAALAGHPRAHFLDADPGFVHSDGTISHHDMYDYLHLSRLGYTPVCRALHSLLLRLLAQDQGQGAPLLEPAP
PAFAH1B2 inh: PAFAH1B2 (human) inhibition; P68402; recombinant PAFAH1B2, FP-rhodamine activity probe, fluorescence polarization; inhibition, % at 3.39 µM; 340,000 compounds, 1.2% hits; AID 492953;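 active = inhibition above the mean of all tested compounds plus 3 SD, cut at about 24% in these data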;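 also: 0% = enzyme with DMSO and 100% = wells lacking PAFAH1B2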
pPAFAH inh: inhibitors of human plasma PAF acetylhydrolase (pPAFAH). 330,000 compounds, 1.5% hits. recombinant pPAFAH, FP-rhodamine probe fluorescence polarization. inhibition, % at 3.39 µM. Q13093. AID 463082;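 active = inhibition above the mean inhibition across the screen plus 3 SD, cut at about 25% in these data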;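 also: inhibitors block binding of the rhodamine activity-based probe so polarization drops; 0% = enzyme with DMSO and 100% = wells lacking pPAFAH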
Apaf-1 inh: inhibitors of human Apaf-1 apoptosome. O14727. reconstituted apoptosome caspase-3 activity, DEVD-Rh110 fluorescence. inhibition, % at 20 µM. 330,000 compounds, 0.71% hits. AID 489030; active = inhibition of at least 40% at 20 µM;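 also: plate controls were DMSO wells for no effect and DEVD-CHO caspase inhibitor wells for full effect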
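detection = Rh110 fluorescence intensity | test system = biochemical Apaf-1 apoptosome reconstitution | also added = cytochrome c and DEVD-Rh110 substrate | schedule = 30 min plus 50 min, RT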
* = called active by the depositor; · = no result given. Sampled rows, rich in hits. Any-hit rate of the full collection: about 3.1%.

SMILES	PAFAH2 FP inh	PAFAH1B3 inh	PAFAH1B2 inh	pPAFAH inh	Apaf-1 inh
CCNC(=S)NNC(=O)c1ccccn1	-7	10	7	-2	-3
O=[N+]([O-])c1cc(S(=O)(=O)N2CCCCCC2)ccc1F	17	-18	29*	1	·
COc1ccc(NS(=O)(=O)c2ccc(NC(=O)C(CCSC)NC(N)=O)cc2)cc1 (configuration not stated)	-6	-2	3	31*	-6
C=C1CCC[C@]2(C)C[C@H]3OC(=O)C(CNC(C)(CO)CO)[C@H]3CC12 (some centres not stated)	33*	-1	28*	3	3
O=C(CNS(=O)(=O)c1ccc2ccccc2c1)OCc1csc(-c2ccccc2)n1	-11	1	28*	16	23
Oc1cccc(/C=N/Nc2cccc3cccnc23)c1	13	14	7	·	21
O=C(Nc1cc([N+](=O)[O-])ccc1O)c1cccc([N+](=O)[O-])c1	6	11	3	5	-7
Cc1ccccc1NS(=O)(=O)c1ccc(OCC(=O)NCc2cccnc2)cc1	-1	5	7	33*	-9
CN(CCO)c1cc(Sc2nc3ccccc3s2)c2nonc2c1[N+](=O)[O-]	0	-5	9	2	52*
O=C(O)c1cc(N/N=C/c2ccc(-c3ccc(F)cc3)o2)ccc1Cl	0	5	5	31*	12
COCCOC(=O)c1c(C)oc2ccc(O)c(CN3CCC(C)CC3)c12 (tested in a mixture with another compound)	6	2	0	·	·
O=C(COC(=O)c1cnccn1)c1ccc(Br)cc1	3	4	26*	-4	3
Fc1ccc(CNC(=S)NCc2cccc(Cl)c2)cc1	-8	-3	0	1	18
C=CCSc1cc(C)nc2c(-c3ccccc3)c(C)nn12	4	2	2	2	-22
CC[C@H](C)[C@@H](C(=O)NCCCCCCCCCCC(=O)N1CCN(C(=O)OC(C)(C)C)CC1)n1cc(CCCCN=C(NC(=O)OC(C)(C)C)NC(=O)OC(C)(C)C)nn1	·	·	·	13	56*
O=[N+]([O-])c1cc(-n2cnnn2)ccc1N1CCC(Cc2ccccc2)CC1	0	3	6	28*	28
CCOC(=O)CC(=O)CSc1nc(N)c(C#N)c(-c2ccc(F)cc2)c1C#N	4	-6	4	28*	-4
Cc1ccccc1C(=O)c1cccn1CC(=O)NCc1ccc(Cl)cc1	6	10	31*	1	-92
O=S(=O)(c1ccc(Cl)cc1)c1cc(O)ccc1O	3	6	26*	6	2
COc1cccc(-c2nc(CS(=O)(=O)CC(=O)NCCN3CCOCC3)c(C)o2)c1	0	9	1	7	13
CN1CCN(C2=C(Cl)C(=O)N(C3CCCCC3)C2=O)CC1	0	4	3	4	4
Cc1cc(N2CCN(c3ccc(C(F)(F)F)cc3[N+](=O)[O-])CC2)c2ccccc2n1	0	3	2	-1	27
O=C(COC(=O)c1ccc(S(=O)(=O)N2CCCC2)cc1)NCc1cccs1	-1	9	1	9	7
N#Cc1ccccc1OCC(=O)NC(=O)NC1CCS(=O)(=O)C1 (configuration not stated)	-1	2	0	-4	-2
O=C(NCCc1ccc(Cl)cc1Cl)c1ccc2nc[nH]c2c1	-1	10	29*	-2	4
CC(NC(C)c1ccccc1Cl)C(=O)Nc1cccc(S(=O)(=O)N2CCCCC2)c1 (configuration not stated)	0	8	6	4	17
CCCCCCCCOc1ccc(C2OC34CCCCC3C(C#N)(C#N)C2(C#N)C(=N)O4)cc1 (configuration not stated)	34*	22	27*	30*	8
Cc1ccc2nc(-c3ccccc3)cc(C(=O)N(C)CC(=O)Nc3ccccc3Br)c2c1	-6	5	3	-2	23
O=C1CCc2cc(S(=O)(=O)Nc3ccc(F)cc3)cc3c2N1CC3	3	2	0	18	5
